Measured values published in ChEMBL document CHEMBL1667738, “Sesquiterpene benzoxazoles and sesquiterpene quinones from the marine sponge Dactylospongia elegans” (2011).

What was measured:
SF-268 = experiment: Cytotoxicity against human SF268 cells after 48 hrs by SRB assay; format: functional; conditions: SF-268, 48 h
Procedure, shortened: (§1)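 Cells grown in RPMI 1640 with L-glutamine and 5% fetal bovine serum, in a humidified incubator at 37 °C and 5% CO2. Seeded at 5000 cells/well. Pure compounds dissolved in DMSO, serially diluted in medium, and tested at 10 concentrations between 66.7 and 0.01 µg/mL. Total protein measured by SRB at 490 nm at 0 and 48 h. GI50 taken against vehicle-only and time-zero readings.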

MCF7 = experiment: Cytotoxicity against human MCF7 cells after 48 hrs by SRB assay; format: functional; conditions: MCF7, 48 h; procedure, shortened: as §1
NCI-H460 = experiment: Cytotoxicity against human H460 cells after 48 hrs by SRB assay; format: functional; conditions: NCI-H460, 48 h; procedure, shortened: as §1
HT-29 = experiment: Cytotoxicity against human HT-29 cells after 48 hrs by SRB assay; format: functional; conditions: HT-29, 48 h
Procedure, shortened: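 CHO-K1 (Chinese hamster ovary subclone) and HT-29 cells grown in MEM with Earle's salts, L-glutamine, nonessential amino acids and sodium pyruvate. Seeded at 5000 cells/well. Compounds dissolved in DMSO, serially diluted in medium, and tested at 10 concentrations spanning 66.7–0.01 µg/mL. SRB protein read at 490 nm at 0 and 48 h. GI50 derived against vehicle-only and time-zero values.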

CHO-K1 = experiment: Cytotoxicity against Chinese hamster CHO-K1 cells after 48 hrs by SRB assay; conditions: Cricetulus griseus, CHO-K1, 48 h

C=C1CCC[C@@]23OC4=C(C[C@]2(C)[C@@H](C)CC[C@@]13C)C(=O)C(OC)=CC4=O [DACTYLOQUINONE B]
GI50 (SF-268): 32 µM
GI50 (MCF7): 41 µM
GI50 (NCI-H460): 30 µM
GI50 (HT-29): 46 µM
GI50 (CHO-K1): 43 µM

C=C1CCC[C@H]2[C@](C)(CC3=C(O)C(=O)C=C(OC)C3=O)[C@@H](C)CC[C@]12C [ILIMAQUINONE]
GI50 (SF-268): 2.7 µM
GI50 (MCF7): 3.9 µM
GI50 (NCI-H460): 1.8 µM
GI50 (HT-29): 5.4 µM
GI50 (CHO-K1): 2 µM

C=C1CCC[C@H]2[C@](C)(Cc3c(OC(C)=O)c(OC(C)=O)cc4ncoc34)[C@@H](C)CC[C@]12C [NAKIJINOL B DIACETATE]
GI50 (SF-268): 9 µM
GI50 (MCF7): 19 µM
GI50 (NCI-H460): 6.8 µM
GI50 (HT-29): 15 µM
GI50 (CHO-K1): 5.2 µM

C=C1CCC[C@H]2[C@](C)(Cc3c(O)c(O)cc4ncoc34)[C@@H](C)CC[C@]12C [NAKIJINOL B]
GI50 (SF-268): 24 µM
GI50 (MCF7): 35 µM
GI50 (NCI-H460): 24 µM
GI50 (HT-29): 21 µM
GI50 (CHO-K1): 11 µM

C=C1CCC[C@H]2[C@](C)(CC3=C(O)C(=O)C=C(NCC(=O)O)C3=O)[C@@H](C)CC[C@]12C [SMENOSPONGINE B]
GI50 (SF-268): 9.7 µM
GI50 (MCF7): 10 µM
GI50 (NCI-H460): 6 µM
GI50 (HT-29): 6 µM
GI50 (CHO-K1): 3 µM

C=C1CCC[C@H]2[C@](C)(CC3=C(O)C(=O)C=C(NCCC(=O)O)C3=O)[C@@H](C)CC[C@]12C [SMENOSPONGINE C]
GI50 (SF-268): 20 µM
GI50 (MCF7): 31 µM
GI50 (NCI-H460): 14 µM
GI50 (HT-29): 28 µM
GI50 (CHO-K1): 18 µM
